In ChEMBL document CHEMBL3804827, “Synthesis, biological evaluation and structure-activity relationship of 2-styrylquinazolones as anti-tubercular agents” (Bioorg Med Chem Lett, 2016):
Values after ≈ are worked out from the molar mass of the structure shown.

Tests used:
[1] = Selectivity index, ratio of CC50 for African green monkey Vero cells to IC90 for Mycobacterium tuberculosis H37Rv ATCC 27294; format: toxicity, cell-based; conditions: read-out: Selectivity Index
[2] = tested on: Mycobacterium tuberculosis; assay: Antimycobacterial activity against Mycobacterium tuberculosis H37Rv ATCC 27294 after 7 days by Alamar blue assay; format: functional; conditions: H37Rv ATCC 27294, 168 h
[3] = tested on: Mycobacterium tuberculosis; assay: Antimycobacterial activity against Mycobacterium tuberculosis H37Rv ATCC 27294 after 28 days by two fold serial dilution method; format: functional; conditions: H37Rv ATCC 27294, 672 h
Outline: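 M. tuberculosis H37Rv (ATCC 27294) in vitro; MIC taken as the lowest concentration in µg/mL giving 99% growth inhibition. Determined in triplicate at pH 7.4, with standard drugs (INH, R, E, Z, Cfx) run alongside.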

[4] = Selectivity index, ratio of cytotoxicity against HEK293T cells to MIC for Mycobacterium tuberculosis H37Rv ATCC 27294; format: toxicity, cell-based, HEK-293T; conditions: human, read-out: Selectivity Index
Outline: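 HEK-293T human embryonic kidney cells were exposed to 50 µg/mL and read by MTT as % inhibition. The index relates this cytotoxicity to the MIC against M. tuberculosis H37Rv ATCC 27294, defined as 99% growth inhibition.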

Staphylococcus aureus = assay: Antibacterial activity against Staphylococcus aureus NRS70 after 16 to 20 hrs by two-fold serial dilution method; format: functional

| SMILES | MIC99 [3] [µg/mL] | selectivity ratio [4] | also measured |
| --- | --- | --- | --- |
| O=c1c2ccccc2nc(/C=C/c2ccc([N+](=O)[O-])o2)n1CCCO | – | – | selectivity ratio [1]: > 150; IC90 [2]: < 0.1 µg/mL |
| O=c1c2ccccc2nc(/C=C/c2ccccc2)n1-c1ccccc1 | 3.12 (≈ 9.63 µM) | > 16 | – |
| COc1ccc(/C=C/c2nc3ccccc3c(=O)n2-c2ccc(C)cc2)cc1 | 12.5 (≈ 33.9 µM) | – | – |
| O=c1c2ccccc2nc(/C=C/c2ccc(Cl)cc2)n1-c1ccccc1 | 12.5 (≈ 34.8 µM) | – | – |
| COc1ccc(/C=C/c2nc3ccccc3c(=O)n2-c2ccc(SC)cc2)cc1 | > 25 | – | – |
| O=c1c2ccccc2nc(/C=C/c2ccccc2)n1-c1ccc(F)cc1 | 25 (≈ 73 µM) | – | – |
| CSc1ccc(-n2c(/C=C/c3ccc(N(C)C)cc3)nc3ccccc3c2=O)cc1 | 12.5 (≈ 30.2 µM) | – | – |
| CSc1ccc(-n2c(/C=C/c3ccc(F)cc3)nc3ccccc3c2=O)cc1 | 12.5 (≈ 32.2 µM) | – | – |
| O=c1c2ccccc2nc(/C=C/c2ccc(F)cc2)n1-c1ccc(Cl)cc1 | 6.25 (≈ 16.6 µM) | > 8 | – |
| O=c1c2ccccc2nc(/C=C/c2cccs2)n1-c1ccccc1 | 3.12 (≈ 9.46 µM) | < 16 | – |
| O=c1c2ccccc2nc(/C=C/c2ccccc2)n1-c1ccc(Cl)cc1 | 12.5 (≈ 34.8 µM) | – | – |
| O=c1c2ccccc2nc(/C=C/c2ccc([N+](=O)[O-])o2)n1-c1cccc(O)c1 | – | – | selectivity ratio [1]: > 14.7; IC90 [2]: 1.02 µg/mL (≈ 2.72 µM) |
| O=c1c2ccccc2nc(/C=C/c2ccc(Cl)cc2)n1-c1ccc(Cl)cc1 | > 25 | – | – |
| O=c1c2ccccc2nc(/C=C/c2c(O)cccc2O)n1-c1ccccc1 | 6.25 (≈ 17.5 µM) | > 8 | – |
| O=c1c2ccccc2nc(/C=C/c2ccccc2)n1-c1ccc(Br)cc1 | 6.25 (≈ 15.5 µM) | > 8 | – |
| COc1cc(/C=C/c2nc3ccccc3c(=O)n2-c2ccccc2)cc(OC)c1OC | 0.78 (≈ 1.88 µM) | > 64 | – |
| Cc1ccc(-n2c(/C=C/c3ccc(F)cc3)nc3ccccc3c2=O)cc1 | > 25 | – | – |
| COc1ccc(-n2c(/C=C/c3ccccc3)nc3ccccc3c2=O)cc1 | 1.56 (≈ 4.4 µM) | > 32 | – |
| O=c1c2ccccc2nc(/C=C/c2ccc(Cl)cc2)n1-c1ccc(F)cc1 | 12.5 (≈ 33.2 µM) | – | – |
| COc1ccc(-n2c(/C=C/c3cccs3)nc3ccccc3c2=O)cc1 | 1.56 (≈ 4.33 µM) | > 32 | – |
| COc1cc(-n2c(/C=C/c3cccs3)nc3ccccc3c2=O)cc(OC)c1OC | 6.25 (≈ 14.9 µM) | < 8 | – |
| COc1ccc(/C=C/c2nc3ccccc3c(=O)n2-c2ccc(OC)cc2)cc1 | 1.56 (≈ 4.06 µM) | > 32 | – |
| CSc1ccc(-n2c(/C=C/c3ccc(Cl)cc3)nc3ccccc3c2=O)cc1 | 12.5 (≈ 30.9 µM) | – | – |
| COc1cc(-n2c(/C=C/c3ccco3)nc3ccccc3c2=O)cc(OC)c1OC | 3.12 (≈ 7.73 µM) | > 16 | – |
| CSc1ccc(/C=C/c2nc3ccccc3c(=O)n2-c2ccccc2)cc1 | 3.12 (≈ 8.44 µM) | < 16 | – |
| Cc1ccc(/C=C/c2nc3ccccc3c(=O)n2-c2ccc(C)cc2)cc1 | 3.12 (≈ 8.87 µM) | > 16 | – |
| COc1cc(-n2c(/C=C/c3ccccc3)nc3ccccc3c2=O)cc(OC)c1OC | 0.78 (≈ 1.88 µM) | > 64 | – |

| SMILES | MIC99 [3] [µg/mL] | selectivity ratio [4] | also measured |
| --- | --- | --- | --- |
| COc1ccc(/C=C/c2nc3ccccc3c(=O)n2-c2ccccc2)cc1 | 12.5 (≈ 35.3 µM) | – | – |
| O=c1c2ccccc2nc(/C=C/c2ccc(F)cc2)n1-c1ccc(Br)cc1 | 6.25 (≈ 14.8 µM) | – | – |
| COc1cc(-n2c(/C=C/c3ccc(SC)cc3)nc3ccccc3c2=O)cc(OC)c1OC | 0.4 (≈ 0.869 µM) | > 125 | – |
| O=c1c2ccccc2nc(/C=C/c2ccc(F)cc2)n1-c1ccccc1 | 25 (≈ 73 µM) | – | – |
| O=c1c2ccccc2nc(/C=C/c2ccc(OCc3ccccc3)cc2)n1-c1ccccc1 | 12.5 (≈ 29 µM) | – | – |
| COc1ccc(-n2c(/C=C/c3ccco3)nc3ccccc3c2=O)cc1 | 6.25 (≈ 18.1 µM) | < 8 | – |
| COc1cc(/C=C/c2nc3ccccc3c(=O)n2-c2ccc(SC)cc2)cc(OC)c1OC | > 25 | – | – |
| N#Cc1ccc(/C=C/c2nc3ccccc3c(=O)n2-c2cccc(C(=O)O)c2)cc1 | – | – | MIC (Staphylococcus aureus): 2 µg/mL (≈ 5.08 µM) |
| O=c1c2ccccc2nc(/C=C/c2ccco2)n1-c1ccccc1 | 12.5 (≈ 39.8 µM) | – | – |
| O=c1c2ccccc2nc(/C=C/c2ccc(F)cc2)n1-c1ccc(F)cc1 | > 25 | – | – |
| COc1cc(-n2c(/C=C/c3ccc(Cl)cc3)nc3ccccc3c2=O)cc(OC)c1OC | 3.12 (≈ 6.96 µM) | > 16 | – |
| O=c1c2ccccc2nc(/C=C/c2ccc(Cl)cc2)n1-c1ccc(Cc2ccccc2)cc1 | 3.12 (≈ 6.96 µM) | – | – |
| COc1ccc(/C=C/c2nc3ccccc3c(=O)n2-c2cc(OC)c(OC)c(OC)c2)cc1 | 12.5 (≈ 28.1 µM) | – | – |
| Cc1ccc(-n2c(/C=C/c3ccccc3)nc3ccccc3c2=O)cc1 | > 25 | – | – |
| Cc1ccc(-n2c(/C=C/c3ccc(Cl)cc3)nc3ccccc3c2=O)cc1 | 25 (≈ 67.1 µM) | – | – |
| Cc1ccc(/C=C/c2nc3ccccc3c(=O)n2-c2ccc(F)cc2)cc1 | 6.25 (≈ 17.5 µM) | > 8 | – |
| CSc1ccc(-n2c(/C=C/c3ccc(OC(C)=O)cc3)nc3ccccc3c2=O)cc1 | 6.25 (≈ 14.6 µM) | – | – |
| COc1ccc(-n2c(/C=C/c3ccc(Cl)cc3)nc3ccccc3c2=O)cc1 | 3.12 (≈ 8.04 µM) | < 16 | – |
| COc1cc(-n2c(/C=C/c3ccc(F)cc3)nc3ccccc3c2=O)cc(OC)c1OC | 6.25 (≈ 14.5 µM) | > 8 | – |
| CSc1ccc(-n2c(/C=C/c3ccccc3)nc3ccccc3c2=O)cc1 | 0.78 (≈ 2.11 µM) | > 64 | – |
| CSc1ccc(-n2c(/C=C/c3ccco3)nc3ccccc3c2=O)cc1 | 6.25 (≈ 17.3 µM) | > 8 | – |
| CSc1ccc(-n2c(/C=C/c3cccs3)nc3ccccc3c2=O)cc1 | 6.25 (≈ 16.6 µM) | > 8 | – |
| CC[C@@H](CO)NCCN[C@@H](CC)CO [ETHAMBUTOL] | 1.56 (≈ 7.64 µM) | – | – |
| NNC(=O)c1ccncc1 [ISONIAZID] | 0.098 (≈ 0.715 µM) | – | – |
| NC(=O)c1cnccn1 [PYRAZINAMIDE] | 6.25 (≈ 50.8 µM) | – | – |
| CO[C@H]1/C=C/O[C@@]2(C)Oc3c(C)c(O)c4c(O)c(c(/C=N/N5CCN(C)CC5)c(O)c4c3C2=O)NC(=O)/C(C)=C\C=C\[C@H](C)[C@H](O)[C@@H](C)[C@@H](O)[C@@H](C)[C@H](OC(C)=O)[C@@H]1C [RIFAMPIN] | 0.197 (≈ 0.239 µM) | – | – |
